Measurements reported in ChEMBL document CHEMBL1671728, “Short cationic antimicrobial peptides interact with ATP” (2010).
Converted amounts (≈) assume the structure as drawn. The source made the active and inactive calls. No cut-off for these calls is given here. Square brackets hold non-standard residues; d marks the D form. Peptide text beside a SMILES is read from it. Orn = NCCC[C@H](N)C(=O)O

Columns and labels:
Pseudomonas aeruginosa = assay: Antimicrobial activity against Pseudomonas aeruginosa PAO1 H103; type: functional
[1] = target: Luciferin 4-monooxygenase (Photinus pyralis) (UniProt P08659); assay: Inhibition of Photinus pyralis fire fly luciferase assessed as reduction in light production at 10 times MIC for Pseudomonas aeruginosa PAO1 H103 by ATP bioluminescence assay
Luciferin 4-monooxygenase (Photinus pyralis), sequence (P08659 whole entry): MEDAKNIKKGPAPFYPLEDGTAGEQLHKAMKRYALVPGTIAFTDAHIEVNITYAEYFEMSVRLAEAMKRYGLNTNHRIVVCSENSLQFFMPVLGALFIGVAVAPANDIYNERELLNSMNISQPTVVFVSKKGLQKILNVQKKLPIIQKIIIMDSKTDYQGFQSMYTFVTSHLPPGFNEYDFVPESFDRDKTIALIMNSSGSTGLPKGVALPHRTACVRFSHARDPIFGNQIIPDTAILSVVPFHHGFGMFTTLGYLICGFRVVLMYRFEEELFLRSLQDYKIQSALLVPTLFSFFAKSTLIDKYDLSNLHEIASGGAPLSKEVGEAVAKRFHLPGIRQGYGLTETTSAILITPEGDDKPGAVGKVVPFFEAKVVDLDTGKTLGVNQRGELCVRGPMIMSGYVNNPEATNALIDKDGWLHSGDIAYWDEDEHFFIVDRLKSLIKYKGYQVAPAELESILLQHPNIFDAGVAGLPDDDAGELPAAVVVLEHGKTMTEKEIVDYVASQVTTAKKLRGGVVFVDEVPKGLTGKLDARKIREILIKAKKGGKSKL
Procedure, shortened: (§1)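 Firefly luciferase kit mix (luciferin, MgSO4, DTT, EDTA, BSA, tricine) was combined with peptide at 1, 3 or 10× MIC against P. aeruginosa PAO1 H103. ATP (200 µM) was added to start the reaction and luminescence was read, with an ATP standard curve. Activity was scored by the lowest MIC multiple giving ≥75% loss of light.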

[2] = Inhibition of DnaK assessed as reduction in ATP turnover at MIC for Pseudomonas aeruginosa PAO1 H103 by ATPase assay
Procedure, shortened: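 DnaK ATPase run in 20 mM HEPES pH 8, 10 mM Mg acetate, 100 mM NaCl with 200 µM [α-32P]ATP (~8 Ci/mmol) and peptide at 1× MIC (control without peptide), 37°C for 15 min. Stopped with EDTA/SDS and imaged by phosphorimager. Turnover was taken as the ADP fraction of total spots, corrected for no-protein background, mean of two independent assays.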

[3] = Inhibition of DNA polymerase assessed as reduction in PCR products at MIC for Pseudomonas aeruginosa PAO1 H103 by qPCR
[4] = target: Luciferin 4-monooxygenase (Photinus pyralis) (UniProt P08659); assay: Inhibition of Photinus pyralis fire fly luciferase assessed as reduction in light production at 3 times MIC for Pseudomonas aeruginosa PAO1 H103 by ATP bioluminescence assay
Procedure, shortened: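 Commercial ATP bioluminescence kit with lyophilized firefly luciferase, luciferin, MgSO4, DTT, EDTA, BSA and tricine buffer. An ATP standard curve was run. Peptide was premixed with the kit solution, and ATP (200 µM) was added to start the reaction. Luminescence was read. Peptides were tested at 1×, 3× and 10× their MIC against P. aeruginosa PAO1 H103. Scoring was ≥75% loss of light at 3× MIC.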

[5] = target: Luciferin 4-monooxygenase (Photinus pyralis) (UniProt P08659); assay: Inhibition of Photinus pyralis fire fly luciferase assessed as reduction in light production at 1 times MIC for Pseudomonas aeruginosa PAO1 H103 by ATP bioluminescence assay; procedure, shortened: as §1
[6] = Inhibition of DNA polymerase assessed as reduction in PCR products at 3 times MIC for Pseudomonas aeruginosa PAO1 H103 by qPCR

Molecule | MIC (Pseudomonas aeruginosa) | inhibition [1] | inhibition [2] | inhibition [3] | inhibition [4] | inhibition [5] | inhibition [6]
H-KWKSFLKTFKSAVKTVLHTALKAISS-OH | 2 µg/mL | inactive | inactive | inactive | – | – | –
H-KWKSFLRTFKSPVRTVFHTALKPISS-OH | 16 µg/mL | inactive | – | – | – | – | –
H-RLARIVVIRVAR-NH2 | 50 µg/mL | – | Active | Active | > 75% | – | –
H-RLWRIVVIRVAR-NH2 | 8 µg/mL | – | Active | – | – | 75% | Active
CC(C)[C@H](NC(=O)[C@H](CCCNC(=N)N)NC(=O)[C@H](Cc1ccccc1)NC(=O)[C@H](CS)NC(=O)[C@H](Cc1c[nH]c2ccccc12)NC(=O)[C@H](CCCNC(=N)N)NC(=O)[C@@H](N)CCCNC(=N)N)C(=O)N[C@@H](CS)C(=O)N[C@@H](Cc1ccc(O)cc1)C(=O)N[C@@H](CCCNC(=N)N)C(=O)NCC(=O)N[C@@H](Cc1ccccc1)C(=O)N[C@@H](CS)C(=O)N[C@@H](Cc1ccc(O)cc1)C(=O)N[C@@H](CCCNC(=N)N)C(=O)N[C@@H](CCCCN)C(=O)N[C@@H](CS)C(=O)N[C@@H](CCCNC(=N)N)C(N)=O [POLYPHEMUSIN I] (H-RRWCFRVCYRGFCYRKCR-NH2) | 2 µg/mL (≈ 0.814 µM) | > 75% | – | – | – | – | –
H-KWKSFLRTLKSPAKTVFHTALKAISS-OH | 16 µg/mL | inactive | – | – | – | – | –
GENTAMICIN | 25 µg/mL | inactive | – | – | – | – | –
CC[C@H](C)[C@H](NC(=O)[C@H](CC(C)C)NC(=O)[C@H](C)NC(=O)[C@@H]1CCCN1C(=O)[C@H](CC(C)C)NC(=O)CNC(=O)[C@@H](NC(=O)[C@@H](NC(=O)[C@H](CC(C)C)NC(=O)[C@@H](NC(=O)[C@H](CCCCN)NC(=O)[C@H](CCCCN)NC(=O)[C@@H](NC(=O)[C@H](C)NC(=O)[C@@H](NC(=O)[C@@H](NC(=O)[C@H](CC(C)C)NC(=O)[C@H](CCCCN)NC(=O)[C@H](CCCCN)NC(=O)[C@@H](NC(=O)[C@H](Cc1ccccc1)NC(=O)[C@H](CO)NC(=O)[C@H](CCCCN)NC(=O)[C@H](Cc1c[nH]c2ccccc12)NC(=O)[C@@H](N)CCCCN)[C@@H](C)CC)[C@@H](C)O)[C@@H](C)O)C(C)C)C(C)C)[C@@H](C)O)[C@@H](C)O)C(=O)N[C@@H](CO)C(=O)O | 2 µg/mL (≈ 0.696 µM) | inactive | inactive | inactive | – | – | –
H-RRWRIVVIRVRR-NH2 | 2 µg/mL | – | – | – | – | 75% | –
H-RLARIVPIRVAR-NH2 | > 250 µg/mL | inactive | – | – | – | – | –
CC(C)C[C@@H]1NC(=O)[C@H](CCCN)NC(=O)[C@H](C(C)C)NC(=O)[C@@H]2CCCN2C(=O)[C@@H](Cc2ccccc2)NC(=O)[C@H](CC(C)C)NC(=O)[C@H](CCCN)NC(=O)[C@H](C(C)C)NC(=O)[C@@H]2CCCN2C(=O)[C@@H](Cc2ccccc2)NC1=O [GRAMICIDIN S] (cyclo(L[dF]PV[Orn]L[dF]PV[Orn])) | 0.2 µg/mL (≈ 0.175 µM) | inactive | – | inactive | – | – | –
H-VRLRIRVAVIRA-NH2 | 10 µg/mL | > 75% | – | – | – | – | –
H-RAVAVIIRLRRV-NH2 | 33 µg/mL | – | – | – | > 75% | – | –
CC[C@H](C)[C@H](NC(=O)CNC(=O)[C@@H](NC(=O)[C@H](CCCCN)NC(=O)[C@H](CCCCN)NC(=O)[C@H](Cc1ccccc1)NC(=O)[C@H](CC(C)C)NC(=O)[C@H](CCCCN)NC(=O)[C@H](Cc1c[nH]c2ccccc12)NC(=O)[C@@H](N)CCCCN)[C@@H](C)CC)C(=O)NCC(=O)N[C@@H](C)C(=O)N[C@H](C(=O)N[C@@H](CC(C)C)C(=O)N[C@@H](CCCCN)C(=O)N[C@H](C(=O)N[C@@H](CC(C)C)C(=O)N[C@H](C(=O)N[C@H](C(=O)NCC(=O)N[C@@H](CC(C)C)C(=O)N1CCC[C@H]1C(=O)N[C@@H](C)C(=O)N[C@@H](CC(C)C)C(=O)N[C@H](C(=O)N[C@@H](CO)C(=O)O)[C@@H](C)CC)[C@@H](C)O)[C@@H](C)O)C(C)C)C(C)C | 2 µg/mL (≈ 0.715 µM) | inactive | – | – | – | – | –
H-RRAAVVLIVIRR-NH2 | 7 µg/mL | – | – | – | > 75% | – | –
H-RRWKIVVIRWRR-NH2 | 2 µg/mL | – | Active | Active | – | 75% | –
H-KWKSFIKKLTSAAKKVVTTAKPLISS-OH | 2 µg/mL | inactive | – | – | – | – | –
POLYMYXIN B | 0.5 µg/mL | – | inactive | inactive | – | – | –
